FXIa inh 1536: factor XIa (human) inhibition; inhibition, % at 5 µM; purified FXIa, Boc-Glu-Ala-Arg-AMC fluorogenic substrate; P03951; actives 0.14% (n = 220,000); AID 798;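 active = inhibition of at least 40%; inactive = inhibition below 40%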;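 also: fluorescence of freed AMC excited at 355 nm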
Target sequence (P03951 19-387 limits assumed): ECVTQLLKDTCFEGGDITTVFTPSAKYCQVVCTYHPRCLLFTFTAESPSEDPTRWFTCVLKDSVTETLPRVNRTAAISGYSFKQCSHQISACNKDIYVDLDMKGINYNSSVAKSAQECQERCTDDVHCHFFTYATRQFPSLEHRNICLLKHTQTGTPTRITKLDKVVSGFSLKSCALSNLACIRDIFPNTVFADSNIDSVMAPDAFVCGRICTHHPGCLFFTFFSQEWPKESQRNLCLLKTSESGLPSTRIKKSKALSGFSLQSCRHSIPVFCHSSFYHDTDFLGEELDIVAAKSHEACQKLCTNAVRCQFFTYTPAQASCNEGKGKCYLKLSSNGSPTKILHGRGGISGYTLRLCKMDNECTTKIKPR
Target sequence (P03951 388-625 limits assumed): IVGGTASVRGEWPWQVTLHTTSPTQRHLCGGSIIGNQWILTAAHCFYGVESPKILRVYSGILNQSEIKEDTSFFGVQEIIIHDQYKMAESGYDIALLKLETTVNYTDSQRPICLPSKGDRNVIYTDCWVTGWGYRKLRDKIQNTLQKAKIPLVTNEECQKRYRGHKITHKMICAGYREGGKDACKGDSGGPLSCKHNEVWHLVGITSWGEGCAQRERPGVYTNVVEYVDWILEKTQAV
Fh CTSL1 inh: blocks F. hepatica cathepsin L1 in PFM18AAP counter-screen; inhibition, % at 5.96 µM; AID 1906; recombinant F. hepatica cathepsin L1, Z-Leu-Arg-MCA fluorescence; actives 0.49% (n = 300,000);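 active = inhibition above the mean of all tested compounds plus 3 SD, set per screening campaign, cut at about 17% in these data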
Rce1 inhib: yeast Ras-converting enzyme inhibition | actives 0.27% (n = 290,000) | calls only | AID 2563 | Q03530 | yeast membranes, quenched prenylated peptide cleavage fluorescence;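 active = fall in fluorescence gain of 50% or more versus controls, with final raw signal at or below 3038400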
FXIIa inh: blocks human coagulation factor XIIa protease activity; purified FXIIa, Boc-QGR-AMC fluorogenic substrate, 2 h; AID 800; actives 0.3% (n = 220,000); inhibition, % at 5 µM; P00748; in the data active = inhibition above about 40%
KLK5 inh: blocks human kallikrein 5 protease activity; Q9Y337; recombinant hK5, fluorogenic AMC substrate cleavage; inhibition, % at 5 µM; actives 0.59% (n = 210,000);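 active = inhibition of 40% or more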
thrombin 1536: thrombin (human) inhibition; alpha-thrombin, Boc-VPR-AMC fluorogenic substrate cleavage; inhibition, % at 5 µM; actives 0.26% (n = 220,000);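 active = inhibition at or above 40%; inactive = inhibition below 40%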
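Test system: human alpha-thrombin protein / Dosing: one concentration per compound, 5 µM, with 0.2% DMSO / Medium: pH 7.5 Tris-saline with Tween 20 / Benchmarks: no-compound enzyme wells and no-enzyme blanks / Read-out basis: percent inhibition of thrombin substrate cleavage / Timing: reaction at room temperature / Measured by: fluorescence, ex 355 nm, em 460 nm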
Numbers stand for hits; - = inactive; . = no result given; + = active, no number. Hits are enriched below; roughly 1.4% of the tested compounds scored in any of these assays.

SMILES | FXIa inh 1536 | Fh CTSL1 inh | Rce1 inhib | FXIIa inh | KLK5 inh | thrombin 1536
CCN(CC)S(=O)(=O)c1ccc2c(c1)c(=O)c(C(=O)NCc1ccco1)cn2C | - | - | - | - | - | 62
Cc1cc(-c2ccccc2)n[nH]1 | - | - | - | - | - | -
CCOC(CNc1ncnc2sc(-c3ccccc3)cc12)OCC | . | - | - | . | . | .
O=C(N/C(=C\c1ccco1)C(=O)N1CCCC1CO)c1ccccc1 (stereo unspecified) | . | - | - | . | . | .
O=C(COC(=O)C1CCN(c2ccc(C(F)(F)F)cn2)CC1)c1ccc(F)cc1 | . | 17.9 | - | . | . | .
CCO[C@@H]1OC(C(=O)N2CCN(Cc3ccccc3)CC2)=C[C@H](c2ccccc2)[C@H]1CCCO | - | - | + | - | - | -
Cc1ccccc1C(OCC(O)CN1CCN(CCO)CC1)c1ccccc1 (stereo unspecified) | . | - | - | . | . | .
CCCCNC(=O)CC(NS(=O)(=O)c1ccc(C)cc1)c1ccco1 (stereo unspecified) | - | - | - | - | - | -
CNc1cc(=O)n(C)c(=O)n1-c1ccccc1 | . | 31 | - | . | . | .
N#CCCC1CCCC=C1N(Cc1ccccc1)C(=O)C(Cl)Cl (stereo unspecified) | 57 | - | - | - | - | -
N#C/C(=N\Nc1ccccc1)C(N)=S | - | - | - | 107 | - | -
CC(=O)Nc1ccc(NC2=C/C(=N/S(=O)(=O)c3cccs3)c3ccccc3C2=O)cc1 | - | 102 | . | - | - | .
COc1cccc(CNC(=O)CCS(=O)(=O)c2ccc3c(c2)oc(=O)n3C)c1 | . | - | - | . | . | .
CN(C)c1cc(Cl)c2nonc2c1N | - | 39.3 | - | - | - | -
CCOc1ccc(NS(=O)(=O)c2ccc(C(=O)NCC3(N4CCCCC4)CCCCC3)cc2)cc1 | . | - | - | . | . | .
COC(=O)c1ccc2c(=O)n(CCN3CCOCC3)c(SCC(=O)NCc3ccccc3)nc2c1 | - | - | - | - | - | -
CN(C)S(=O)(=O)N(CC(=O)Nc1ccccc1F)c1ccccc1 | - | - | - | - | - | -
COc1ccc(-c2oc3ccc(N4CCOCC4)cc3c2/C=C/c2ccc(OC)c(OC)c2)cc1 | . | - | + | . | . | .
COc1cccc(-c2c(C(=O)N/N=C/c3cccs3)nnn2-c2nonc2N)c1 | . | - | - | . | . | .
COc1ccc(CN2CCc3c([nH]c4ccccc34)C2)c(OC)c1C | . | - | . | . | . | .
Cn1c(=O)c2c(nc(SCCCC#N)n2Cc2c(F)cccc2Cl)n(C)c1=O | - | - | - | - | - | -
CCOc1ccc(CCNC(=O)CCCn2nc(C)c3c(C)n(-c4ccccc4)nc3c2=O)cc1 | . | - | - | . | . | .
CC(NS(=O)(=O)c1ccccc1)C(c1cccs1)N1CCOCC1 (stereo unspecified) | - | 79.4 | - | - | - | -
O=C(Cn1[nH]c(=O)c2ccccc2c1=O)Nc1cccc(S(=O)(=O)N2CCCCCC2)c1 | 51.7 | - | - | . | - | -
O=C(O)c1ccccc1C(=O)c1ccc(Br)s1 | - | - | - | - | - | -
SMILES | FXIa inh 1536 | Fh CTSL1 inh | Rce1 inhib | FXIIa inh | KLK5 inh | thrombin 1536
CC(C)[C@H](N)C(=O)N1CCC(C(=O)N[C@@H](Cc2ccccc2)C(=O)NCc2ccc(F)cc2)CC1 | . | - | - | . | . | .
O=C(NNC(=S)NC1CCCCC1)c1ccccc1O | - | - | - | . | - | -
Cc1ccc(OCC(=O)Nc2ccc(N3CCCC3)cc2)cc1C | - | - | - | - | - | -
COc1cc(Cl)ccc1NC(=O)COc1ccccc1C(=O)N1CCN(c2ccc(O)cc2)CC1 | - | - | - | - | - | -
O=C(NCc1cccs1)C(=O)NCC1OCCCN1S(=O)(=O)c1cc(F)ccc1F (stereo unspecified) | . | - | - | . | . | .
COc1cc(C(=O)O/N=C2/C=CC(=O)C(C)=C2C)cc(OC)c1OC | - | . | . | - | - | -
COCCNCC(=O)Nc1nc(C)cs1 | 46 | . | . | 102 | - | -
O=C(NC(=S)Nc1ccc(S(=O)(=O)Nc2nccs2)cc1)c1ccccc1F | - | - | - | 77 | - | -
O=C(COC(=O)CCC(=O)c1cccs1)Nc1ncc(Cl)cc1Cl | - | - | - | - | - | -
CCN(CC)C(=O)c1ccc(NS(=O)(=O)c2ccc(/C=C/C(=O)O)cc2)cc1 | - | - | - | - | 44.1 | .
O=C(Nc1ccc(Cl)c(Cl)c1)OCCNC(=O)c1ccncc1 | - | - | - | . | - | -
COc1cccc(/C(O)=C2/C(=O)C(=O)N(CCCN3CCOCC3)C2c2ccncc2)c1 (stereo unspecified) | - | - | - | - | 117 | -
OC1C2CN3CCN(C2)CC1(Cc1ccccc1)C3 (stereo unspecified) | - | - | - | - | - | -
O=[N+]([O-])c1ccc(Nc2ccc(F)cc2)nc1 | - | - | - | - | 55.2 | -
CNC(=O)COC(=O)c1ccc(-c2nc3ccccc3s2)s1 | - | - | - | - | - | -
O=C(COC(=O)c1ccc([N+](=O)[O-])s1)Nc1cccc(S(=O)(=O)NC2=NCCCCC2)c1 | - | 70 | - | - | - | 45
COc1cc(C(CC(=O)N2CCCC2)c2c(OC)cc(OC)c3ccc(=O)oc23)cc(OC)c1OC (stereo unspecified) | - | 37 | - | - | - | -
Cc1ccc(S(=O)(=O)CCC(=O)NCc2ccccc2Cl)cc1 | - | - | - | - | - | -
CCc1ccc(C2c3[nH]c4ccccc4c3CCN2C(=O)c2cc[n+]([O-])cc2)cc1 (stereo unspecified) | - | - | - | - | 50 | -
CS(=O)(=O)Nc1ccccc1C(=O)Nc1cccc(Cl)c1 | - | - | + | - | - | -
C#Cc1ccc([C@H]2C=C(C(=O)N3CCN(Cc4ccccc4)CC3)O[C@@H](OCC)[C@@H]2CCCO)cc1 | - | - | - | - | - | -
O=C(CSc1nnc(NC(=O)C2CC2)s1)Nc1ccc(F)cc1F | . | - | - | . | . | .
FC(F)C(F)(F)C(F)(F)C(F)(F)c1cc(-c2ccccc2)n[nH]1 | 50 | - | - | 50 | - | -
CC1Cc2ccccc2N1S(=O)(=O)c1cccc2nsnc12 (stereo unspecified) | - | - | - | 43 | - | -
Brc1ccsc1/C=N/Nc1ccccc1 | . | - | - | . | . | .
SMILES | FXIa inh 1536 | Fh CTSL1 inh | Rce1 inhib | FXIIa inh | KLK5 inh | thrombin 1536
Cc1cccc(-c2nnc(SCc3ccc(C#N)cc3)n2Cc2ccco2)c1 | - | - | + | - | - | -
Cc1c(C(=O)N2CCN(Cc3ccccc3)CC2)oc2c1C(=O)CCC2 | . | - | - | . | . | .
COC(=O)CSc1nnc([C@H](Cc2ccccc2)NC(=O)OC(C)(C)C)o1 | - | - | - | - | - | -
Cc1ccc(SCC(=O)OCC(=O)NCc2cccs2)cc1 | . | - | - | . | . | .
CCC(C)NC(=O)CSc1nc2ccsc2c(=O)n1NC(=O)c1ccccc1 (stereo unspecified) | - | - | - | 41 | - | -
COC(=O)c1ccc(COC(=O)CNC(=O)CNC(=O)c2ccc(OC)cc2)cc1 | . | - | - | . | . | .
Cc1ccc(N(C(=O)C2CCCC2)C2C=CS(=O)(=O)C2)cc1 (stereo unspecified) | - | - | - | - | 114 | -
Cc1ccc(-c2cc(C(F)(F)F)n3nc(C(=O)NCCCn4ccnc4)cc3n2)cc1C | - | - | - | - | - | -
